Experimental data of several laboratories.
Protocols differ between the studies behind these lines.
Target: Serine/threonine-protein kinase Nek5 (NEK5, Homo sapiens, UniProt Q6P3R8)
One construct used (Q6P3R8 1-708): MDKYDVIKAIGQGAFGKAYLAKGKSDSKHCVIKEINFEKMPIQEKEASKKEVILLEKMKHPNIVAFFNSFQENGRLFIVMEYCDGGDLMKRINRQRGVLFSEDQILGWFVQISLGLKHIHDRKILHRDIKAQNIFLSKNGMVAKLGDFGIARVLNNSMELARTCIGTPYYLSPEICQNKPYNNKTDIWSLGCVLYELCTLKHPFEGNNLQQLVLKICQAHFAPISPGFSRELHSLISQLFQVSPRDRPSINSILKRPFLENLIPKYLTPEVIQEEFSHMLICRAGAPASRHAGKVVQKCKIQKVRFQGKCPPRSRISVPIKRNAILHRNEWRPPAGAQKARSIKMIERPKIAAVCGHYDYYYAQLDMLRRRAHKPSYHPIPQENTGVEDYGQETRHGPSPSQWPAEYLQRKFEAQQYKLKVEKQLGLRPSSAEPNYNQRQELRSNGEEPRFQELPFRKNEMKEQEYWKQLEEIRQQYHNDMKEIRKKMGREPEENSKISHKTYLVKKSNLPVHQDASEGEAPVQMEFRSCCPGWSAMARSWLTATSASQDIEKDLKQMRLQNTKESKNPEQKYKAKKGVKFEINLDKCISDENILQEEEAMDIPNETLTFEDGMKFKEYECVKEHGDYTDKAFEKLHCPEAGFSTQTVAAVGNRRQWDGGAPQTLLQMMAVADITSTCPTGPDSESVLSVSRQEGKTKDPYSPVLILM

effect on	method	tested at	remaining binding [%]	SMILES
binding	competition with immobilised ligand	1 µM	0	O=C(c1ccc(Nc2ncc(Cl)c(-c3ccc(Cl)s3)n2)cc1)N1CCC(N2CCCC2)CC1
binding		1 µM	87	N[C@H]1CCN(c2nccc(-c3cnn4ncccc34)n2)C1
binding	competition with immobilised ligand	1 µM	100	c1ccc(N2CCN(Cc3nc4ccccc4[nH]3)CC2)nc1
binding		1 µM	90	C[C@H]1CCN(c2nccc(-c3cnn4ncccc34)n2)C1
cell-free assay	competition with immobilised ligand	1 µM	100	FC(F)(F)c1ccc2c(c1)nc(-c1cccnc1)n2C1CC1
cell-free assay	competition with immobilised ligand	5 µM	74	FC(F)(F)Oc1cccc(-c2cnc3ccc(-c4ccncc4)nn23)c1
binding	competition with immobilised ligand	1 µM	100	Nc1ncc2c(n1)-c1c([nH]c3ccc(C#CC4CC4)cc13)CCCC2
binding		1 µM	100	CN(CCCC(F)(F)F)c1nccc(-c2cnn3ncccc23)n1
cell-free assay	competition with immobilised ligand	5 µM	88	COc1ncc2cc3ccccc3nc2c1C#N
binding	competition with immobilised ligand	1 µM	42	COc1cnc(Nc2cccc(S(N)(=O)=O)c2)nc1N1CCN(c2ccccc2)CC1
binding		1 µM	100	Cc1cnn2ncc(-c3ccnc(N(C)C)n3)c2c1
binding	competition with immobilised ligand	1 µM	95	O=C(Nc1c[nH]nc1C(=O)NC1CCNCC1)c1cc(F)cc(F)c1
binding	competition with immobilised ligand	10 µM	49	c1cncc(-c2cccc(Nc3nccc(NC4CCCCC4)n3)c2)c1
cell-free assay	competition with immobilised ligand	1 µM	100	Cc1noc([C@H]2C[C@@H](c3ccc(C(F)(F)F)cc3)CN(C(=O)N3CCS(=O)(=O)C3)C2)n1
binding	competition with immobilised ligand	1 µM	0	O=C(c1ccc(Nc2ncc(Cl)c(-c3cc4ccccc4s3)n2)cc1)N1CCC(N2CCCC2)CC1
cell-free assay	competition with immobilised ligand	1 µM	100	C[C@H](NC(=O)c1cnc2n1[C@](C)(Cc1ccc(C#N)cc1)C(=O)N2c1cc(Cl)c(F)c(Cl)c1)C(=O)NC1(c2ccccn2)CC1
binding		1 µM	100	CN(c1nccc(-c2cnn3ncccc23)n1)C1CC1
cell-free assay	competition with immobilised ligand	1 µM	100	CCOCCn1cc(C(=O)Nc2ccc(-n3nc(-c4cccnc4)cc3C(F)(F)F)cn2)ccc1=O
binding	competition with immobilised ligand	1 µM	0	O=C(NCCCN1CCOCC1)c1ccc(Nc2ncc(Cl)c(-c3ccc(Cl)s3)n2)cc1
binding		1 µM	88	CN(C)c1ncc(F)c(-c2cnn3ncccc23)n1
cell-free assay	competition with immobilised ligand	1 µM	100	C[C@@H](c1cccc(C#N)c1)n1cc(Cl)cc(C(N)=O)c1=N
